Legend:
Details in all cases: stereoisomer not certain
UniProt Q8VGZ2 = molecular target: T1, UniProt Q8VGZ2
T1 sequence (whole entry): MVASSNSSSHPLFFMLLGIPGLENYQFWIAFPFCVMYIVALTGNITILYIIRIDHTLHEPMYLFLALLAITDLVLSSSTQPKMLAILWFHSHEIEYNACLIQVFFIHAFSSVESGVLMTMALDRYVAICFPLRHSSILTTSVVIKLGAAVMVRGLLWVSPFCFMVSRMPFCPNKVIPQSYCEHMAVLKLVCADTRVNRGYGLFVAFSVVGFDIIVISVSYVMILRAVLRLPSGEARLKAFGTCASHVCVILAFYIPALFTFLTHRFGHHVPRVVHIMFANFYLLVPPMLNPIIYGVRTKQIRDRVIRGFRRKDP
Outline: (§1)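 Assay methods differ from source to source, frequently being transient luciferase assays in mammalian cell lines. For each receptor–molecule pair, the label responsive (active) applies when the original authors judged the measured signal statistically different from baseline, and non-responsive (inactive) applies otherwise.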

UniProt Q8VGZ7 = molecular target: T2, UniProt Q8VGZ7
T2 sequence (whole entry): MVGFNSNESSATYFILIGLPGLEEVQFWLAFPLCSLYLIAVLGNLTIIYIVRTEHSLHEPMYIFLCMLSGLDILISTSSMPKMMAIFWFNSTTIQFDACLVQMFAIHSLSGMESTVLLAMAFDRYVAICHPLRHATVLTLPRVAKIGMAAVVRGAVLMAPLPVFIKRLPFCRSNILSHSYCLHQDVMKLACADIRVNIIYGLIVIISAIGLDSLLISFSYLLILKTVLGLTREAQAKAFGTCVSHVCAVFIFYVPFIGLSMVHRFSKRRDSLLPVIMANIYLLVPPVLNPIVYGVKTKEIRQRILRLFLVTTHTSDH
Outline: as §1

UniProt Q8VH16 = molecular target: T3, UniProt Q8VH16
T3 sequence (whole entry): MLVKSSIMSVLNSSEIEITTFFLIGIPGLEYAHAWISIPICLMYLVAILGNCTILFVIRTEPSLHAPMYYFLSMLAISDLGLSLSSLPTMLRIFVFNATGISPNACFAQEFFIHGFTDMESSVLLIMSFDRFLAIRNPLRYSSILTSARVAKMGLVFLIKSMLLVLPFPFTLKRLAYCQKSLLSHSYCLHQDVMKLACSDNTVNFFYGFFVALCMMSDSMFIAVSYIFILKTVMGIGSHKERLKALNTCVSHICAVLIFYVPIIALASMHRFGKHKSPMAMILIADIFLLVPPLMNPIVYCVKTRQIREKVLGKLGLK
Outline: as §1

UniProt Q8VH20 = molecular target: T4, UniProt Q8VH20
T4 sequence (whole entry): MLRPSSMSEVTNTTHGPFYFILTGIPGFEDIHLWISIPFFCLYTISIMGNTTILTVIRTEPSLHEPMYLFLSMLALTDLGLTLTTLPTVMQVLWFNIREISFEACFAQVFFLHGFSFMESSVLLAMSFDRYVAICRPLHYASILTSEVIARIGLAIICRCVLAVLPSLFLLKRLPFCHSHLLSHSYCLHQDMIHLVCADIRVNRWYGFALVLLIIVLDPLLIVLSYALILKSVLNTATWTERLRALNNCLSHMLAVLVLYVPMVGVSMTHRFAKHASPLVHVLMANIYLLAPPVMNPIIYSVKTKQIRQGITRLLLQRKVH
Outline: as §1

UniProt Q8VH21 = molecular target: T5, UniProt Q8VH21
T5 sequence (whole entry): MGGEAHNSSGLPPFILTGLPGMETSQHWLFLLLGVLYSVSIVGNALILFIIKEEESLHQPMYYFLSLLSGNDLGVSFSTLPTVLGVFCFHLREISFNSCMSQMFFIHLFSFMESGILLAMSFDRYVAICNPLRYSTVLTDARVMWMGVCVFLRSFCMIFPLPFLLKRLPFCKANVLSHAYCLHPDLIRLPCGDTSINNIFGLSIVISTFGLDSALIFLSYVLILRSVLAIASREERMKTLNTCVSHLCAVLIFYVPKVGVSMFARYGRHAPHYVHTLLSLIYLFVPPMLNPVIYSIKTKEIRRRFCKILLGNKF
Outline: as §1

UniProt Q920P1 = molecular target: T6, UniProt Q920P1
T6 sequence (whole entry): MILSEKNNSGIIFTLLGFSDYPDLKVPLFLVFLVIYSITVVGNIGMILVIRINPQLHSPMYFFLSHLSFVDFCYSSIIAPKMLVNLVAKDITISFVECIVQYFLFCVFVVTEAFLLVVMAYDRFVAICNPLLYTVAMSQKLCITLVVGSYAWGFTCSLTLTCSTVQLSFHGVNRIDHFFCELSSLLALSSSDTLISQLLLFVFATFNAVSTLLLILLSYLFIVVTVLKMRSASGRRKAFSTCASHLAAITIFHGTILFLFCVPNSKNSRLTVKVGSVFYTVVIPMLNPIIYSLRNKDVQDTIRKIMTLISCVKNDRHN
Outline: as §1

Measured: odorant receptor agonist call

CC1CCC(C(C)C)C(=O)C1 (configuration not stated)
not listed: UniProt Q920P1
inactive: all other assays above

Cc1ccccc1OC(=O)C(C)C
not listed: UniProt Q920P1
inactive: all other assays above

COc1ccccc1
not listed: UniProt Q920P1
inactive: all other assays above

c1ccc2ncccc2c1
not listed: UniProt Q920P1
inactive: all other assays above

CCCCCC(=Cc1ccccc1)C(OC)OC
not listed: UniProt Q920P1
inactive: all other assays above

CC1(C)CC(=O)CC(=O)C1
not listed: UniProt Q920P1
inactive: all other assays above

Cc1occc1SSc1ccoc1C
not listed: UniProt Q920P1
inactive: all other assays above

CSSCc1ccco1
not listed: UniProt Q920P1
inactive: all other assays above

CCc1nccnc1CC
not listed: UniProt Q920P1
inactive: all other assays above

COc1nccnc1C(C)C
not listed: UniProt Q920P1
inactive: all other assays above

CC(C)=C1CCC(C)CC1=O (configuration not stated)
not listed: UniProt Q920P1
inactive: all other assays above

CC=Cc1ccc(OC)cc1
not listed: UniProt Q920P1
inactive: all other assays above

CCCCCCC=CC=O
not listed: UniProt Q920P1
inactive: all other assays above

OCC=Cc1ccccc1
not listed: UniProt Q920P1
inactive: all other assays above

CCOC(=O)C(C)CC (configuration not stated)
not listed: UniProt Q920P1
inactive: all other assays above

CC(=O)C1(C)CC2=C(CCCC2(C)C)CC1C (configuration not stated)
not listed: UniProt Q920P1
inactive: all other assays above

CCSCC
not listed: UniProt Q920P1
inactive: all other assays above

C=CC(=C)CCC=C(C)C
not listed: UniProt Q920P1
inactive: all other assays above

CCc1ncc(C)nc1CC
not listed: UniProt Q920P1
inactive: all other assays above

C1CCOC1
not listed: UniProt Q920P1
inactive: all other assays above

CCCO
not listed: UniProt Q920P1
inactive: all other assays above

Cc1ccc2c(c1)OCC(=O)CO2
not listed: UniProt Q920P1
inactive: all other assays above

Cc1c(C)c(C)c(C=O)c(C)c1C
not listed: UniProt Q920P1
inactive: all other assays above

CCCCCCCCC=CC=O
not listed: UniProt Q920P1
inactive: all other assays above

CSSSC
active: UniProt Q8VH20
not listed: UniProt Q920P1
inactive: all other assays above

C=C(C)C1CC=C(C)CC1 (configuration not stated)
not listed: UniProt Q920P1
inactive: all other assays above

CC(C=O)Cc1ccc(C(C)(C)C)cc1 (configuration not stated)
inactive: UniProt Q920P1

CCCCCCCCCCOC(C)=O
not listed: UniProt Q920P1
inactive: all other assays above

CCc1ccc(O)cc1
not listed: UniProt Q920P1
inactive: all other assays above

CCC=CCCCCC=O
active: UniProt Q8VH20
not listed: UniProt Q920P1
inactive: all other assays above

C=CCc1ccc(OCC)c(OC)c1
inactive: UniProt Q920P1

C=C(C)C1CCC2(C)OC2C1 (configuration not stated)
not listed: UniProt Q920P1
inactive: all other assays above

CCCCCC(C)O (configuration not stated)
not listed: UniProt Q920P1
inactive: all other assays above

CC(=O)C=CC1=C(C)CCCC1(C)C
not listed: UniProt Q920P1
inactive: all other assays above

C=CC(C)=CCC=C(C)CCC=C(C)C
not listed: UniProt Q920P1
inactive: all other assays above

CCC(C)c1nccnc1OC (configuration not stated)
not listed: UniProt Q920P1
inactive: all other assays above

CCCCCCCCOC=O
not listed: UniProt Q920P1
inactive: all other assays above

CC(=O)OC1(C)CCC23CC1C(C)(C)C2CCC3C (configuration not stated)
active: UniProt Q8VGZ2 | UniProt Q8VH20
inactive: UniProt Q8VGZ7 | UniProt Q8VH16 | UniProt Q8VH21
